Measured values published in ChEMBL document CHEMBL4725350, “2-Oxaadamant-1-yl Ureas as Soluble Epoxide Hydrolase Inhibitors: In Vivo Evaluation in a Murine Model of Acute Pancreatitis” (J Med Chem, 2020).
≈ marks a conversion by molar mass, not a printed value. Calls of active or inactive are those of the source. The calls are words filed in the database; no cut-off is given here.

test system: THLE-2; experiment: Cytotoxicity against human THLE-2 cells assessed as reduction in cell viability measured after 72 hrs by ATPlite assay; assay type: cell-based; settings: thle-2, 72 h, read-out: LC50 (the source's name)
Method in brief: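 THLE-2 cells were grown in BEGM with 0.7 μg/mL phosphoethanolamine, 0.5 ng/mL EGF and 10% FBS, plated at 10,000 cells/well and left to adhere for 24 h. Cells were exposed to 0–100 μM final (1% DMSO) for 72 h at 37 °C, 5% CO2.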

SMILES	CC50 [nM]
CC(=O)c1ccc(N2CCC(NC(=O)NC34CC5CC(CC(C5)O3)C4)CC2)cc1	> 100000
O=C(NC1CCN(C(=O)c2ccccc2F)CC1)NC12CC3CC(CC(C3)O1)C2	> 100000

test system: not listed separately; experiment: Cytotoxicity against human PBMC assessed as reduction in cell viability measured after 72 hrs by ATPlite assay; settings: read-out: LC50 (the source's name)

SMILES	CC50 [nM]
O=C(NC1CCN(C(=O)c2ccccc2F)CC1)NC12CC3CC(CC(C3)O1)C2	> 20000

molecular target: T1, Bifunctional epoxide hydrolase 2 (Homo sapiens, UniProt P34913); experiment: Inhibition of recombinant human soluble epoxide hydrolase using CMNPC as substrate preincubated for 5 mins followed by substrate addition and measured at 30 secs interval for 10 mins by fluorescence assay; settings: not given
T1 sequence (P34913 whole entry): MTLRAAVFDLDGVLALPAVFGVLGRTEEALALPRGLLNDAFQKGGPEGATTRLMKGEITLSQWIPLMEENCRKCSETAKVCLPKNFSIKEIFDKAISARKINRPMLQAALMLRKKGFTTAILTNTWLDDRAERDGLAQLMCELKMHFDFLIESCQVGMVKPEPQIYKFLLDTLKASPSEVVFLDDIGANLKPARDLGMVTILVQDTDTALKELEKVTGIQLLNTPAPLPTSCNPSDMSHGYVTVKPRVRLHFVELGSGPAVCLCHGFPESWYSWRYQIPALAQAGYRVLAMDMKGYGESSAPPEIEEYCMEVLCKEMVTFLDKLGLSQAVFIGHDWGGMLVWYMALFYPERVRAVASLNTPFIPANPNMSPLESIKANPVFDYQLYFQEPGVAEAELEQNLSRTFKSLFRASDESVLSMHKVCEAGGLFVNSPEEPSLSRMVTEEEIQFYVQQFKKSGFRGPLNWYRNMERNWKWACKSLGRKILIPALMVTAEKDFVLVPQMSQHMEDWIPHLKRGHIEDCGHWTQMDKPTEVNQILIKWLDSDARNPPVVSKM

SMILES	IC50 [nM]
O=C(Nc1ccc(Cl)c(C(F)(F)F)c1)NC12CC3CC(CC(C3)O1)C2	19.7
O=C(NC1CCN(Cc2ccccc2)CC1)NC12CC3CC(CC(C3)O1)C2	1090
CCC(=O)N1CCC(NC(=O)NC23CC4CC(CC(C4)O2)C3)CC1	356
O=C(Nc1ccon1)NC12CC3CC(CC(C3)O1)C2	911
O=C(Nc1cc(Cl)cc(OC(F)(F)F)c1)NC12CC3CC(CC(C3)O1)C2	52.6
O=C(Nc1nc2ccccc2s1)NC12CC3CC(CC(C3)O1)C2	782
O=C(NC1CCN(C(=O)C2CC2)CC1)NC12CC3CC(CC(C3)O1)C2	213
O=C(Nc1cccc(S(F)(F)(F)(F)F)c1)NC12CC3CC(CC(C3)O1)C2	35.9
CNc1nc(C)nc(N2CCC(NC(=O)NC34CC5CC(CC(C5)O3)C4)CC2)n1	496
O=C(NC1CCN(C(=O)C2CCOCC2)CC1)NC12CC3CC(CC(C3)O1)C2	491
O=C(NC12CC3CC(CC(C3)O1)C2)N[C@H]1CC[C@H](Oc2ccc(C(=O)O)cc2)CC1	9
O=C(Nc1ncncn1)NC12CC3CC(CC(C3)O1)C2	1450
O=C(NC1CCN(C(=O)c2cccnc2)CC1)NC12CC3CC(CC(C3)O1)C2	159
CS(=O)(=O)N1CCC(NC(=O)NC23CC4CC(CC(C4)O2)C3)CC1	247

test system: not listed separately; experiment: Stability in mouse liver microsomes assessed as parent compound remaining measured after 60 mins in presence of NADPH by LC-MS/MS analysis; assay type: ADME, Microsome; settings: read-out: Stabilty
Method in brief: (§1)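 Compound is incubated at 37 °C with human, mouse or rat liver microsomes in 50 mM phosphate buffer pH 7.4. […] Samples at 0–60 min are quenched into acetonitrile; percent parent remaining at 60 min is reported. Testosterone is the positive control.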

SMILES	remaining at 1 h [%]
CC(=O)c1ccc(N2CCC(NC(=O)NC34CC5CC(CC(C5)O3)C4)CC2)cc1	73
O=C(NC1CCN(C(=O)c2ccccc2F)CC1)NC12CC3CC(CC(C3)O1)C2	39.5

molecular target: T2, Prostaglandin G/H synthase 2 (Homo sapiens) (UniProt P35354); experiment: Inhibition of recombinant human COX2 using arachidonic acid as substrate measured after 5 mins by fluorescence assay; settings: not given
T2 sequence (whole entry): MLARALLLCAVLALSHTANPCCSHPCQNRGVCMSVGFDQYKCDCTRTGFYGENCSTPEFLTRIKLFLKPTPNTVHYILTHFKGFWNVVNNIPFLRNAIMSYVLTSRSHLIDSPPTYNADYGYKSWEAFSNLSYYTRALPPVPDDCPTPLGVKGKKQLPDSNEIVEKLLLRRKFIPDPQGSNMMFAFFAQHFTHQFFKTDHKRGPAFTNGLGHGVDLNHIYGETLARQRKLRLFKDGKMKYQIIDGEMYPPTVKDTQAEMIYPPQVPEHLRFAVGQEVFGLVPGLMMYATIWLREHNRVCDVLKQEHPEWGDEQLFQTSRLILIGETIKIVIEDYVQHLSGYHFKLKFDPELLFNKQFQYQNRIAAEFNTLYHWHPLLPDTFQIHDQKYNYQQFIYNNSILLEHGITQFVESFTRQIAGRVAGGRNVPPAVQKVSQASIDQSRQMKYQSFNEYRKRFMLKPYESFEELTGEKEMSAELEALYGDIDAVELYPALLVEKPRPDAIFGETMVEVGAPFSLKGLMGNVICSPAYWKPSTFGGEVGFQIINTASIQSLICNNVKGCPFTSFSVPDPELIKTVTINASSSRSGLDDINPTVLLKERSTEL

SMILES	inhibition
CCC(=O)N1CCC(NC(=O)NC23CC4CC(CC(C4)O2)C3)CC1	inactive
O=C(NC1CCN(C(=O)c2ccccc2F)CC1)NC12CC3CC(CC(C3)O1)C2	inactive

test system: not listed separately; experiment: Apparent permeability across apical to basolateral side in human Caco-2 cells at 10 uM measured after 2 hrs by LC-MS/MS analysis; settings: caco-2, 2 h

SMILES	Papp [×10⁻⁶ cm/s]
O=C(Nc1ccc(F)c(F)c1F)NC12CC3CC(CC(C3)O1)C2	16.8
O=C(NC12CC3CC(CC(C3)O1)C2)N[C@H]1CC[C@H](Oc2ccc(C(=O)O)cc2)CC1	0.14
O=C(Nc1ccc(F)c(F)c1F)NC12CC3CC(CC(C3)C1)C2	0.67

molecular target: T3, Polyunsaturated fatty acid 5-lipoxygenase (Homo sapiens) (UniProt P09917); experiment: Inhibition of recombinant human full-length LOX5 (1 to 674 residues) expressed in insect cells using arachidonic acid as substrate preincubated for 10 mins followed by substrate addition measured after 20 mins by H2DCFDA probe based fluorescence assay; settings: time 30.0 min
T3 sequence (whole entry): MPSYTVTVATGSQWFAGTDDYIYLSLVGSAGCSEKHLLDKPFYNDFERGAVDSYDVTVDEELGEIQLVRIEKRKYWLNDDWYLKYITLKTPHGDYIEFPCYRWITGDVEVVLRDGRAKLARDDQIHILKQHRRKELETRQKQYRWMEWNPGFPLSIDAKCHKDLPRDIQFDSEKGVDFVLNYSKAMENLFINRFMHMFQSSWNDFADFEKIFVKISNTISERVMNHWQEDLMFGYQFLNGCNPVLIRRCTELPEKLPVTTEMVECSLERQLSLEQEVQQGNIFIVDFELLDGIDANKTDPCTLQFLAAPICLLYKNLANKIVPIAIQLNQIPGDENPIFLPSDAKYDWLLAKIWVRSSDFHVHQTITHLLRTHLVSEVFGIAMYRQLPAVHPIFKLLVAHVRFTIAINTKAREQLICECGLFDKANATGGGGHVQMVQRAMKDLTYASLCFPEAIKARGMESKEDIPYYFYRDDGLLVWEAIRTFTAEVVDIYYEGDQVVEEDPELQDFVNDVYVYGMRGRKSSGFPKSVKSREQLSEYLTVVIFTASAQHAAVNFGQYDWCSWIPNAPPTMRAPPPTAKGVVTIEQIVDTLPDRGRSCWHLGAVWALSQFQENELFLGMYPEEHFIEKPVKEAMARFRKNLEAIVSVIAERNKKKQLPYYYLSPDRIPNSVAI

SMILES	inhibition
CCC(=O)N1CCC(NC(=O)NC23CC4CC(CC(C4)O2)C3)CC1	inactive
O=C(NC1CCN(C(=O)c2ccccc2F)CC1)NC12CC3CC(CC(C3)O1)C2	inactive

test system: not listed separately; experiment: Apparent permeability across basolateral to apical side in human Caco-2 cells at 10 uM measured after 2 hrs by LC-MS/MS analysis; settings: caco-2, 2 h

SMILES	Papp [×10⁻⁶ cm/s]
O=C(Nc1ccc(F)c(F)c1F)NC12CC3CC(CC(C3)O1)C2	15.1
O=C(NC12CC3CC(CC(C3)O1)C2)N[C@H]1CC[C@H](Oc2ccc(C(=O)O)cc2)CC1	7.55
O=C(Nc1ccc(F)c(F)c1F)NC12CC3CC(CC(C3)C1)C2	0.46

test system: not listed separately; experiment: physchem; settings: 1% DMSO/99% PBS buffer solution

SMILES	solubility kinetic at 2 h [µM]
O=C(Nc1ccc(F)c(F)c1F)NC12CC3CC(CC(C3)O1)C2	27 (≈ 8.81 µg/mL)
CC(=O)c1ccc(N2CCC(NC(=O)NC34CC5CC(CC(C5)O3)C4)CC2)cc1	81.5 (≈ 32.4 µg/mL)
O=C(NC1CCN(C(=O)c2ccccc2F)CC1)NC12CC3CC(CC(C3)O1)C2	> 100
O=C(NC12CC3CC(CC(C3)O1)C2)N[C@H]1CC[C@H](Oc2ccc(C(=O)O)cc2)CC1	> 100
O=C(Nc1ccc(F)c(F)c1F)NC12CC3CC(CC(C3)C1)C2	16 (≈ 5.19 µg/mL)

test system: not listed separately; experiment: Stability in rat liver microsomes assessed as parent compound remaining measured after 60 mins in presence of NADPH by LC-MS/MS analysis; assay type: ADME, Microsome; settings: read-out: Stabilty; method in brief: as §1

SMILES	remaining at 1 h [%]
CC(=O)c1ccc(N2CCC(NC(=O)NC34CC5CC(CC(C5)O3)C4)CC2)cc1	84
O=C(NC1CCN(C(=O)c2ccccc2F)CC1)NC12CC3CC(CC(C3)O1)C2	19.3

molecular target: T4, Bifunctional epoxide hydrolase 2 (Mus musculus, UniProt P34914); experiment: Inhibition of recombinant mouse soluble epoxide hydrolase using CMNPC as substrate preincubated for 5 mins followed by substrate addition and measured at 30 secs interval for 10 mins by fluorescence assay; settings: not given
T4 sequence (P34914 whole entry): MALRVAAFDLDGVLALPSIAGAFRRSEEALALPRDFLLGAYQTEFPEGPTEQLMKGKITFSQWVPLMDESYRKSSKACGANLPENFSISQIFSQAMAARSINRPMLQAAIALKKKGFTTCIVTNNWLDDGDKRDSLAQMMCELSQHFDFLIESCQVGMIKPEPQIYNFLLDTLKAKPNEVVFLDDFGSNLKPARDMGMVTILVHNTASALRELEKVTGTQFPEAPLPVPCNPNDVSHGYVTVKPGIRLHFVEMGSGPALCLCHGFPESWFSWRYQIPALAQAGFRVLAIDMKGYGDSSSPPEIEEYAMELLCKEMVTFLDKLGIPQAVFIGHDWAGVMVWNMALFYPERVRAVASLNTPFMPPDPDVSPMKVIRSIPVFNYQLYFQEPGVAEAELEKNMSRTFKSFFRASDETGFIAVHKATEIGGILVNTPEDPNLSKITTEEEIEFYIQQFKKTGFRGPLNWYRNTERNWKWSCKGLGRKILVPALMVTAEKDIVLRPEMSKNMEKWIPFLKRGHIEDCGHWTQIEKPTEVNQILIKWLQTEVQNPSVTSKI
Method in brief: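 Purified recombinant enzyme was preincubated with inhibitor (0.4–100,000 nM final) for 5 min at 30 °C in 100 mM sodium phosphate, pH 7.4, with 0.1 mg/mL BSA and 1% DMSO. CMNPC was added at 5 μM final. 6-Methoxynaphthaldehyde fluorescence (ex 330/em 465 nm) was read every 30 s for 10 min. IC50 values are averages of three replicates.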

SMILES	IC50 [nM]
O=C(Nc1ccc(F)c(F)c1F)NC12CC3CC(CC(C3)O1)C2	553
O=C(Nc1ccc(Cl)c(C(F)(F)F)c1)NC12CC3CC(CC(C3)O1)C2	344
CCC(=O)N1CCC(NC(=O)NC23CC4CC(CC(C4)O2)C3)CC1	234
O=C(Nc1ccon1)NC12CC3CC(CC(C3)O1)C2	3850
O=C(Nc1cc(Cl)cc(OC(F)(F)F)c1)NC12CC3CC(CC(C3)O1)C2	1860
O=C(Nc1nc2ccccc2s1)NC12CC3CC(CC(C3)O1)C2	14700
CC(=O)c1ccc(N2CCC(NC(=O)NC34CC5CC(CC(C5)O3)C4)CC2)cc1	107
O=C(NC1CCN(C(=O)C2CC2)CC1)NC12CC3CC(CC(C3)O1)C2	130
O=C(Nc1cccc(S(F)(F)(F)(F)F)c1)NC12CC3CC(CC(C3)O1)C2	723
CNc1nc(C)nc(N2CCC(NC(=O)NC34CC5CC(CC(C5)O3)C4)CC2)n1	365
O=C(NC1CCN(C(=O)c2ccccc2F)CC1)NC12CC3CC(CC(C3)O1)C2	75.9
O=C(NC1CCN(C(=O)C2CCOCC2)CC1)NC12CC3CC(CC(C3)O1)C2	512
O=C(NC1CCN(C(=O)c2cccnc2)CC1)NC12CC3CC(CC(C3)O1)C2	291
CS(=O)(=O)N1CCC(NC(=O)NC23CC4CC(CC(C4)O2)C3)CC1	174

test system: not listed separately; experiment: Stability in human liver microsomes assessed as parent compound remaining measured after 60 mins in presence of NADPH by LC-MS/MS analysis; assay type: ADME, Microsome; settings: read-out: Stabilty; method in brief: as §1

SMILES	remaining at 1 h [%]
CC(=O)c1ccc(N2CCC(NC(=O)NC34CC5CC(CC(C5)O3)C4)CC2)cc1	40
O=C(NC1CCN(C(=O)c2ccccc2F)CC1)NC12CC3CC(CC(C3)O1)C2	30.2

test system: not listed separately; experiment: Efflux ratio of apparent permeability across basolateral to apical side over apical to basolateral side in human Caco-2 cells at 10 uM measured after 2 hrs by LC-MS/MS analysis; settings: not given

SMILES	efflux ratio at 2 h, 10 µM
O=C(NC12CC3CC(CC(C3)O1)C2)N[C@H]1CC[C@H](Oc2ccc(C(=O)O)cc2)CC1	55.4
